Reference: ChEMBL document CHEMBL1126759, “Potent HIV protease inhibitors: the development of tetrahydrofuranylglycines as novel P2-ligands and pyrazine amides as P3-ligands” (J Med Chem, 1993)
pIC50: −log10 of the molar value.

Columns and labels:
[1] = target: Human immunodeficiency virus type 1 protease (Human immunodeficiency virus 1) (UniProt Q72874); test: Tested for inhibitory concentration against spread of HIV-1 in MT-4 human T-lymphoid cells infected with IIIb isolate; assay type: functional, cell-based
In short: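 MT-4 cells grown in RPMI-1640 with 10% inactivated FBS, 4 mM glutamine and penicillin/streptomycin at 37 °C under CO2. Cells were pretreated 24 h with serially diluted compound (DMSO stock), then infected at 250 000 cells/mL, MOI 0.01. Compound was refreshed every 2–3 days. CIC was read by anti-HIV-1 immunofluorescence (complete block of spread, 7–24 days) or p24 ELISA (>95% reduction).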

[2] = target: Human immunodeficiency virus type 1 protease (Human immunodeficiency virus 1, UniProt Q72874); test: Tested for inhibitory concentration against HIV-1 protease
[3] = target: Human immunodeficiency virus type 2 pol protein (Human immunodeficiency virus 2, UniProt P88142); test: Tested for inhibitory concentration against HIV-2 protease; assay type: functional
Chain of Human immunodeficiency virus type 2 pol protein (P88142 whole entry): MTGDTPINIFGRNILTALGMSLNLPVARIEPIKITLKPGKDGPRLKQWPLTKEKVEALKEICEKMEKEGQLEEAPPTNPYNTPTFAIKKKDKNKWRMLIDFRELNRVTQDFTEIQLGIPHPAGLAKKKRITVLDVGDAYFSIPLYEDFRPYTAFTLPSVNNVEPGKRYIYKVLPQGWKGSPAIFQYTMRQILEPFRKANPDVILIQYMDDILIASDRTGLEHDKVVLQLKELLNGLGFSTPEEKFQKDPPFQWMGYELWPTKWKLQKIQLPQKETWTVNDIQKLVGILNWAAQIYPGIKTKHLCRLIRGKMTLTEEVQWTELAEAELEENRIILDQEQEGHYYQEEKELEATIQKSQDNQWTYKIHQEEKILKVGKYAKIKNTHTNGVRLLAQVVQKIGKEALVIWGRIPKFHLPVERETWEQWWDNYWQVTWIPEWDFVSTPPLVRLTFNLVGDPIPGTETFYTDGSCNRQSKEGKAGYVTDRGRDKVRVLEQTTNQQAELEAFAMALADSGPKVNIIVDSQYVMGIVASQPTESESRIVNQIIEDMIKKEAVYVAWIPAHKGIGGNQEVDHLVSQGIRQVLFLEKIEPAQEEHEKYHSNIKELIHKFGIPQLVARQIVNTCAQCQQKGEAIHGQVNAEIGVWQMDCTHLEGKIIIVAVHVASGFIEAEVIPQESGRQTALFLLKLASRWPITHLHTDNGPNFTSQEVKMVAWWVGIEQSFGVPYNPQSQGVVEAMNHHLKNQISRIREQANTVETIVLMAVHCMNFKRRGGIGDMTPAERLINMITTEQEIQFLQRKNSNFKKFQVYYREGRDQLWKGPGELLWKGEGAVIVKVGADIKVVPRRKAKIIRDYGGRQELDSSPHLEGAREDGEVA
In short: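 HIV-2 protease (ROD) purified the same way as HIV-1 protease, which was bacterially expressed; value reported as IC50.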

SMILES	IC95 [1] [nM]	pIC50 [2]	pIC50 [3]
CC(C)(C)NC(=O)[C@@H]1C[C@@H]2CCCC[C@@H]2CN1C[C@@H](O)[C@H](Cc1ccccc1)NC(=O)[C@@H](NC(=O)c1ccc2ccccc2n1)[C@H]1CCSC1	50	9.22	
CN1CCN(c2ncc(C(=O)N[C@H](C(=O)N[C@@H](Cc3ccccc3)[C@H](O)CN3C[C@H]4CCCC[C@H]4C[C@H]3C(=O)NC(C)(C)C)[C@H]3CCOC3)nc2Cl)CC1	12	10.15	9.74
CN(C)c1nc(N)c(C(=O)N[C@H](C(=O)N[C@@H](Cc2ccccc2)[C@H](O)CN2C[C@H]3CCCC[C@H]3C[C@H]2C(=O)NC(C)(C)C)[C@H]2CCOC2)nc1Cl	25	9.62	
CC(C)[C@H](NC(=O)c1cc(=O)c2ccccc2o1)C(=O)N[C@@H](Cc1ccccc1)[C@H](O)CN1C[C@H]2CCCC[C@H]2C[C@H]1C(=O)NC(C)(C)C	25	9.82	
CC(C)(C)NC(=O)[C@@H]1C[C@@H]2CCCC[C@@H]2CN1C[C@@H](O)[C@H](Cc1ccccc1)NC(=O)[C@@H](NC(=O)c1ccc2ccccc2n1)C1CCCC1		8.59	
COC(=O)c1nc(Cl)c(N[C@H](C(=O)N[C@@H](Cc2ccccc2)[C@H](O)CN2C[C@H]3CCCC[C@H]3C[C@H]2C(=O)NC(C)(C)C)[C@H]2CCOC2)nc1N	3	9.80	7.60
CC(C)(C)NC(=O)[C@@H]1C[C@@H]2CCCC[C@@H]2CN1C[C@@H](O)[C@H](Cc1ccccc1)NC(=O)[C@@H](NC(=O)c1ccc2ccccc2n1)[C@H]1CCS(=O)(=O)C1		9.30	
CC(C)(C)NC(=O)[C@@H]1C[C@@H]2CCCC[C@@H]2CN1C[C@@H](O)[C@H](Cc1ccccc1)NC(=O)[C@@H](NC(=O)c1ccc2ccccc2n1)[C@@H]1CCS(=O)(=O)C1		7.41	
CC(C)(C)NC(=O)[C@@H]1C[C@@H]2CCCC[C@@H]2CN1C[C@@H](O)[C@H](Cc1ccccc1)NC(=O)[C@@H](NC(=O)c1ccc2ccccc2n1)[C@@H]1CCSC1	> 200	8.48	
CC(C)(C)NC(=O)[C@@H]1C[C@@H]2CCCC[C@@H]2CN1C[C@@H](O)[C@H](Cc1ccccc1)NC(=O)[C@H](CC(N)=O)NC(=O)c1ccc2ccccc2n1	22		9.30
CC(C)(C)NC(=O)[C@@H]1C[C@@H]2CCCC[C@@H]2CN1C[C@@H](O)[C@H](Cc1ccccc1)NC(=O)[C@@H](NC(=O)c1cc(=O)c2ccccc2o1)[C@H]1CCOC1	25	9.96	
CC(C)[C@H](NC(=O)c1ccc2ccccc2n1)C(=O)N[C@@H](Cc1ccccc1)[C@H](O)CN1C[C@H]2CCCC[C@H]2C[C@H]1C(=O)NC(C)(C)C	100	9.15	8.49
CC(C)(C)NC(=O)[C@@H]1C[C@@H]2CCCC[C@@H]2CN1C[C@@H](O)[C@H](Cc1ccccc1)NC(=O)[C@@H](NC(=O)c1cnccn1)[C@H]1CCOC1		8.55	
CN(C)c1ncc(C(=O)N[C@H](C(=O)N[C@@H](Cc2ccccc2)[C@H](O)CN2C[C@H]3CCCC[C@H]3C[C@H]2C(=O)NC(C)(C)C)[C@H]2CCOC2)nc1Cl	12	10.22	
CC(C)[C@H](NC(=O)c1cnc2ccccc2n1)C(=O)N[C@@H](Cc1ccccc1)[C@H](O)CN1C[C@H]2CCCC[C@H]2C[C@H]1C(=O)NC(C)(C)C		9.41	
CC(C)(C)NC(=O)[C@@H]1C[C@@H]2CCCC[C@@H]2CN1C[C@@H](O)[C@H](Cc1ccccc1)NC(=O)[C@@H](NC(=O)c1ccc2ccccc2n1)C1CCOC1 (stereo partly specified)	8	10.27	9.62
CC(C)(C)NC(=O)[C@@H]1C[C@@H]2CCCC[C@@H]2CN1C[C@@H](O)[C@H](Cc1ccccc1)NC(=O)[C@@H](NC(=O)c1ccc2ccccc2n1)[C@@H]1CCOC1	100	8.27	
CC(C)(C)NC(=O)[C@@H]1C[C@@H]2CCCC[C@@H]2CN1C[C@@H](O)[C@H](Cc1ccccc1)NC(=O)[C@@H](NC(=O)c1cnc2ccccc2n1)[C@H]1CCOC1	12	9.92	
CC(C)(C)NC(=O)[C@@H]1C[C@@H]2CCCC[C@@H]2CN1C[C@@H](O)[C@H](Cc1ccccc1)NC(=O)[C@@H](NC(=O)c1ccc2ccccc2n1)C1CCOCC1		7.17	
